In brackets after ≈: the same amount, converted by molar mass. Activity calls are given as the source filed them. No cut-off for these calls is given here. Peptide text beside a SMILES is read from it. * marks the point of attachment. X1 = CCN(CC)c1ccc2cc(-n3cc(CCC(=O)*)nn3)c(=O)oc2c1; Pent4ynoyl = C#CCCC(=O)*
Key:
[1] = tested on: Cryptococcus gattii species complex; assay: Antifungal activity against Cryptococcus gattii 29/10893 after 72 hrs by microdilution method; assay type: functional, Cryptococcus bacillisporus; conditions: 29/10893, 72 h
Method in brief: (§1)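 Broth microdilution susceptibility per CLSI M27-A3; MIC reported in […]. Panel includes C. gattii strains (one fluconazole-resistant, L27/01F) and C. neoformans ATCC strains; fluconazole run as reference drug.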

[2] = tested on: Cryptococcus gattii species complex; assay: Antifungal activity against Cryptococcus gattii 196L/03 after 72 hrs by microdilution method; assay type: functional, Cryptococcus bacillisporus; conditions: 196L/03, 72 h; method in brief: as §1
Cryptococcus neoformans [3] = assay: Antifungal activity against Cryptococcus neoformans ATCC 62066 after 72 hrs by microdilution method; assay type: functional; conditions: ATCC 62066, 72 h; method in brief: as §1
Cryptococcus gattii = assay: Antifungal activity against Cryptococcus gattii ATCC 24065 after 72 hrs by microdilution method; conditions: ATCC 24065, 72 h
[4] = tested on: Cryptococcus gattii species complex; assay: Antifungal activity against Cryptococcus gattii L24/01 after 72 hrs by microdilution method; assay type: functional, Cryptococcus bacillisporus; conditions: L24/01, 72 h; method in brief: as §1
[5] = tested on: Cryptococcus gattii species complex; assay: Antifungal activity against fluconazole-resistant Cryptococcus gattii L27/01F after 72 hrs by microdilution method; assay type: functional, Cryptococcus bacillisporus
Method in brief: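 Broth microdilution susceptibility test following the CLSI M27-A3 standard; the MIC is reported in […]. Fluconazole is run in parallel as the reference drug across the C. gattii and C. neoformans strain panel.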

[6] = tested on: Cryptococcus gattii species complex; assay: Antifungal activity against Cryptococcus gattii 23/10993 after 72 hrs by microdilution method; assay type: functional, Cryptococcus bacillisporus; conditions: 23/10993, 72 h; method in brief: as §1
[7] = tested on: Cryptococcus gattii species complex; assay: Antifungal activity against Cryptococcus gattii ICB 181 after 72 hrs by microdilution method; assay type: functional, Cryptococcus bacillisporus; conditions: ICB 181, 72 h; method in brief: as §1
Cryptococcus neoformans [8] = assay: Antifungal activity against Cryptococcus neoformans ATCC 24067 after 72 hrs by microdilution method; assay type: functional; conditions: ATCC 24067, 72 h; method in brief: as §1
[9] = tested on: Cryptococcus gattii species complex; assay: Antifungal activity against Cryptococcus gattii L135/03 after 72 hrs by microdilution method; assay type: functional, Cryptococcus bacillisporus; conditions: L135/03, 72 h; method in brief: as §1
[10] = tested on: Cryptococcus gattii species complex; assay: Antifungal activity against Cryptococcus gattii L27/01 after 72 hrs by microdilution method; assay type: functional, Cryptococcus bacillisporus; conditions: L27/01, 72 h; method in brief: as §1
[11] = tested on: Cryptococcus bacillisporus; assay: Antifungal activity against Cryptococcus gattii ATCC 32608 after 72 hrs by microdilution method; assay type: functional; conditions: ATCC 32608, 72 h; method in brief: as §1
[12] = tested on: Cryptococcus gattii species complex; assay: Antifungal activity against Cryptococcus gattii 547/OTT after 72 hrs by microdilution method; assay type: functional, Cryptococcus bacillisporus; method in brief: as §1
[13] = tested on: Cryptococcus gattii species complex; assay: Antifungal activity against Cryptococcus gattii 1913ER after 72 hrs by microdilution method; assay type: functional, Cryptococcus bacillisporus; method in brief: as §1
Cryptococcus neoformans [14] = assay: Antifungal activity against Cryptococcus neoformans ATCC 28957 after 72 hrs by microdilution method; assay type: functional; conditions: ATCC 28957, 72 h; method in brief: as §1
[15] = tested on: Cryptococcus gattii species complex; assay: Antifungal activity against Cryptococcus gattii LMM 818 after 72 hrs by microdilution method; assay type: functional, Cryptococcus bacillisporus; conditions: LMM 818, 72 h; method in brief: as §1
[16] = tested on: Cryptococcus gattii species complex; assay: Antifungal activity against Cryptococcus gattii L28/02 after 72 hrs by microdilution method; assay type: functional, Cryptococcus bacillisporus; conditions: L28/02, 72 h; method in brief: as §1
Cryptococcus neoformans [17] = assay: Antifungal activity against Cryptococcus neoformans ATCC 96806 after 72 hrs by microdilution method; assay type: functional; conditions: ATCC 96806, 72 h; method in brief: as §1
[18] = tested on: Cryptococcus bacillisporus; assay: Induction of reactive oxygen species formation in Cryptococcus gattii ATCC 32608 at MIC after 0.5 to 1 hr by dichlorofluorescein diacetate probe-based fluorometric assay relative to control; assay type: functional, organism-based
Method in brief: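 Endogenous ROS in C. gattii ATCC 32608 cells treated at the compound's MIC, measured fluorometrically (signal proportional to ROS accumulation); untreated cells and compound alone measured for baseline; group differences tested statistically.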

[19] = Induction of reactive oxygen species formation after 0.5 to 1 hr by dichlorofluorescein diacetate probe-based fluorometric assay; assay type: physicochemical

Row | Molecule | MIC [1] [µM] | MIC [2] [µM] | MIC (Cryptococcus neoformans [3]) [µM] | MIC (Cryptococcus gattii) [µM] | MIC [4] [µM] | MIC [5] [µM] | MIC [6] [µM] | MIC [7] [µM] | MIC (Cryptococcus neoformans [8]) [µM] | MIC [9] [µM] | MIC [10] [µM] | MIC [11] [µM] | MIC [12] [µM] | MIC [13] [µM] | MIC (Cryptococcus neoformans [14]) [µM] | MIC [15] [µM] | MIC [16] [µM] | MIC (Cryptococcus neoformans [17]) [µM] | Activity [18] | Activity [19]
1 | CCN(CC)c1ccc2cc(N=[N+]=[N-])c(=O)oc2c1 | > 990 | > 990 | > 990 | > 990 | > 990 | > 990 | > 990 | > 990 | > 990 | > 990 | > 990 | > 990 | > 990 | > 990 | > 990 | > 990 | > 990 | > 990 | – | –
2 | CCN(CC)c1ccc2cc(-n3cc(CCCO)nn3)c(=O)oc2c1 | > 750 | > 750 | > 750 | > 750 | > 750 | > 750 | > 750 | > 750 | > 750 | > 750 | > 750 | > 750 | > 750 | > 750 | > 750 | > 750 | > 750 | > 750 | Active | –
3 | C#CCCC(=O)N[C@@H](CCCNC(=N)N)C(=O)N[C@@H](C)C(=O)N[C@@H](CCCCN)C(=O)N[C@@H](CCCNC(=N)N)C(=O)N[C@@H](CCCNC(=N)N)C(=O)N[C@@H](CCSC)C(=O)N[C@@H](CCC(N)=O)C(=O)N[C@@H](Cc1ccc(O)cc1)C(N)=O (Pent4ynoyl-RAKRRMQY-NH2) | > 220 | > 220 | > 220 | > 220 | > 220 | > 220 | > 220 | > 220 | > 220 | > 220 | > 220 | > 220 | > 220 | > 220 | > 220 | > 220 | > 220 | > 220 | – | –
4 | CCN(CC)c1ccc2cc(-n3cc(CCC(=O)N[C@@H](CCCNC(=N)N)C(=O)N[C@@H](C)C(=O)N[C@@H](CCCCN)C(=O)N[C@@H](CCCNC(=N)N)C(=O)N[C@@H](CCCNC(=N)N)C(=O)N[C@@H](CCSC)C(=O)N[C@@H](CCC(N)=O)C(=O)N[C@@H](Cc4ccc(O)cc4)C(N)=O)nn3)c(=O)oc2c1 (X1-RAKRRMQY-NH2) | 90 (≈ 130 µg/mL) | 40 (≈ 57.8 µg/mL) | 90 (≈ 130 µg/mL) | 180 (≈ 260 µg/mL) | 90 (≈ 130 µg/mL) | 90 (≈ 130 µg/mL) | 180 (≈ 260 µg/mL) | 90 (≈ 130 µg/mL) | 90 (≈ 130 µg/mL) | 40 (≈ 57.8 µg/mL) | 40 (≈ 57.8 µg/mL) | 90 (≈ 130 µg/mL) | 40 (≈ 57.8 µg/mL) | 180 (≈ 260 µg/mL) | 90 (≈ 130 µg/mL) | 180 (≈ 260 µg/mL) | 90 (≈ 130 µg/mL) | 90 (≈ 130 µg/mL) | Active | Not Active
5 | OC(Cn1cncn1)(Cn1cncn1)c1ccc(F)cc1F [FLUCONAZOLE] | 30 (≈ 9.19 µg/mL) | 100 (≈ 30.6 µg/mL) | 30 (≈ 9.19 µg/mL) | 10 (≈ 3.06 µg/mL) | 50 (≈ 15.3 µg/mL) | 420 (≈ 129 µg/mL) | 50 (≈ 15.3 µg/mL) | 50 (≈ 15.3 µg/mL) | 20 (≈ 6.13 µg/mL) | 50 (≈ 15.3 µg/mL) | 100 (≈ 30.6 µg/mL) | 50 (≈ 15.3 µg/mL) | 100 (≈ 30.6 µg/mL) | 50 (≈ 15.3 µg/mL) | 3 (≈ 0.919 µg/mL) | 100 (≈ 30.6 µg/mL) | 100 (≈ 30.6 µg/mL) | 150 (≈ 45.9 µg/mL) | – | –
6 | H-RAKRRMQY-NH2 | > 230 | > 230 | > 230 | > 230 | > 230 | > 230 | > 230 | > 230 | > 230 | > 230 | > 230 | > 230 | > 230 | > 230 | > 230 | > 230 | > 230 | > 230 | – | –

From ChEMBL document CHEMBL3425414, “Synthesis of a New Peptide-Coumarin Conjugate: A Potential Agent against Cryptococcosis” (ACS Med Chem Lett, 2015)
